Measurements from different studies.
Each line is one published result; the experiments were not run side by side.
Read-out: cell growth or viability

CC(=O)O[C@H]1C(=O)[C@@]2(C)[C@H]([C@H](OC(=O)c3ccccc3)[C@]3(O)C[C@H](OC(=O)[C@H](O)[C@@H](NC(=O)c4ccccc4)c4ccccc4)C(C)=C1C3(C)C)[C@]1(OC(C)=O)CO[C@@H]1C[C@@H]2O  IC50 (HCC1937; ATP luminescence; 72 h): > 2.5 µM
Cc1cc(C)cc(COc2cc3c(cc2OCc2cc(C)cc(C)c2)[C@H]2C[C@](O)(Cc4cn(Cc5ccncc5)nn4)C[C@H](C)N2CC3)c1  IC50 (GES1; MTT; 48 h): 2.55 µM
COc1cccc2c1C(=O)c1c(O)c3c(c(O)c1C2=O)C[C@@](O)(C(=O)CO)C[C@@H]3O[C@H]1C[C@H](N)[C@H](O)[C@H](C)O1  IC50 (A 172; WST-1; 72 h): 0.04 µM
NCCCOc1cc(NC(=O)c2cc(OCCN)cc(C(=O)Nc3cc(OCCCN)c4ccccc4n3)n2)nc2ccccc12  IC50 (HT-1080; ATP luminescence; 72 h): 6.8 µM
CC(C)C[C@H](NC(=O)[C@H](Cc1ccccc1)NC(=O)c1cnccn1)B(O)O  IC50 (MM.1R; ATP luminescence; 48 h): 0.0089 µM
CCN1CCN(c2ccc(Nc3cc(N(C)C(=O)Nc4c(Cl)c(OC)cc(OC)c4Cl)ncn3)cc2)CC1  IC50 (SNU-16; ATP luminescence; 96 h): 0.00931 µM
CN(C)CCCOc1cc(NC(=O)c2cc(Cl)cc(C(=O)Nc3cc(OCCCN(C)C)c4ccccc4n3)n2)nc2ccccc12  IC50 (HT-1080; ATP luminescence; 72 h): 1.8 µM
O=C(O)c1ccc(NC(=O)c2cc3cc(Cl)ccc3[nH]2)cc1  IC50 (T24; MTT): 15 µM
O=C1Nc2ccccc2C1=Cc1cc2cc(Cl)ccc2nc1Cl  IC50 (CHO; MTT; 72 h): 38.5 µM
COc1cc(C(=O)Nc2cc(OC)c3ccccc3n2)nc(C(=O)Nc2cc(OC)c3ccccc3n2)c1  IC50 (HT-1080; ATP luminescence; 72 h): > 40 µM
COc1cccc2c1C(=O)c1c(O)c3c(c(O)c1C2=O)C[C@@](O)(C(=O)CO)C[C@@H]3O[C@H]1C[C@H](N)[C@H](O)[C@H](C)O1  IC50 (BHK; SRB; 48 h): 36.4 µM
C#CCOc1cc(C(=O)Nc2cc(OCCCN)c3ccccc3n2)nc(C(=O)Nc2cc(OCCCN)c3ccccc3n2)c1  IC50 (HT-1080; ATP luminescence; 72 h): 2.6 µM
CN1/C(=N/c2ccc(Cl)cc2)c2cc(C(N)=O)nc3c(N)c(Cl)c(N)c1c23  IC50 (HCC4017): 22.9 µM
CC[C@H]1CN2CCc3cc(OC)c(OC)cc3[C@@H]2C[C@@H]1C[C@H]1NCCc2cc(OC)c(OC)cc21  IC50 (CHO; MTT): 0.25 µM
C=C(C)C(=O)Nc1ccc(-c2c(-c3ccc(Oc4nccc(C)n4)c(F)c3)c3c(N)ncnc3n2C)cc1  IC50 (NCI-H716; ATP luminescence; 96 h): 0.00209 µM
COc1cc(Nc2nccc(-c3cnn4nc(OC)ccc34)n2)cc(C(F)(F)F)c1  IC50 (HT-1080; ATP luminescence): 0.18 µM
CCN(CC)CCNC(=O)c1c(C)[nH]c(/C=C2\C(=O)Nc3ccc(F)cc32)c1C  IC50 (IEC-6; 72 h): 3.06 µM
